Bioassay records from PubChem.
APP 5'UTR act: activators of APP 5'UTR luciferase reporter, primary screen, SH-SY5Y cells; SH-SY5Y APP 5'UTR luciferase reporter, luminescence; zero percent = DMSO vehicle wells; AID 1276, 2008; activation, % at 2 µM; 1% of 190,000 active;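 active means activation above a set limit, based on mean plus 3 SD of controls, cut at about 140% in these data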
PERK inhibitor: block of dimerizer-induced PERK translation repression, primary screen, PERK inhibitor project, CHO PERK-DD cells, SEAP luminescence, HTS | 0.17% of 220,000 active | Eukaryotic translation initiation factor 2-alpha kinase 3 (Homo sapiens), Q9NZJ5 | inhibition, % at 5.6 µM | CHO PERK-DD fusion, SEAP luminescence translation reporter;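 active means inhibition above the mean inhibition of all tested compounds plus 3 SD, set separately per screening campaign, cut at about 2.9% in these data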;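 further: PERK kinase domain activated by AP20187 dimerizer at 100 nM; 0% = DMSO with dimerizer and 100% = rapamycin at 8.4 µM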
Mdm2 ligase inh: MDM2-luciferase reporter signal enhancers, primary screen, MDM2 E3 ligase inhibitor project, cell-based, luminescence, 1536-well. cell-based MDM2 ubiquitination luciferase reporter, 2 h; 0 = plate control, 100 = twice control, blank-subtracted. AID 1230, 2008. 0.11% of 210,000 active. E3 ubiquitin-protein ligase Mdm2 (Homo sapiens), Q00987. signal enhancement, % at 5 µM;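 active means signal enhancement of 30% or more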;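 further: luminescence tracks abundance of the self-degrading MDM2-luciferase fusion protein; higher signal means inhibition of MDM2 E3 ligase activity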
Target sequence (Q00987 whole entry, looked up, the tested form may be a part): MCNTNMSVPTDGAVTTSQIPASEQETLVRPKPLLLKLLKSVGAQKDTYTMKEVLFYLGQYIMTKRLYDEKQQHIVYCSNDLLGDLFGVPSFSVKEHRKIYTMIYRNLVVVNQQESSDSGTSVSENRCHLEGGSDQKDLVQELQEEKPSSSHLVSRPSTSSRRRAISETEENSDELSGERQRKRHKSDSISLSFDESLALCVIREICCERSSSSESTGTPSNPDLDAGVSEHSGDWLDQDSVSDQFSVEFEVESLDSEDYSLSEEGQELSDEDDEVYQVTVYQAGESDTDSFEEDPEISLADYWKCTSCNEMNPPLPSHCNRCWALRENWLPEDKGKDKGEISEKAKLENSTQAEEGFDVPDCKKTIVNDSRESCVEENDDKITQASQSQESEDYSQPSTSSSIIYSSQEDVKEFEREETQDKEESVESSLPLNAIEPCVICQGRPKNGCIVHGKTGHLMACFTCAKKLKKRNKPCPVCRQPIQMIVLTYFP
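Assay system: stable mammalian line carrying autodegrading MDM2–luciferase fusion reporter; amount: 2000 cells seeded into each well; buffer or medium: DMEM; benchmarks: plate control and blank wells; signal: luciferase luminescence; timing: 2 h compound exposure at 37 °C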
NF-kB expr up: activators of NF-kB expression in neurons, primary screen, cell-based, HTS; human neuronal cells, NF-kB reporter expression; hits give high values; fold change at 12.5 µM; 1.6% of 190,000 active; AID 1239, 2008; in the data active means fold change above about 3.3
AHR act: AHR activators, primary screen, cell-based, luminescence, luciferase reporter, human; activation, % at 5 µM; AHR-responsive luciferase reporter cells; 2.5% of 320,000 active; Aryl hydrocarbon receptor (Homo sapiens), P35869; in the data active means activation above about 47%;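 further: 0% = vehicle wells and 100% = reference agonist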
STAT1 activator: STAT1 signaling activators, primary screen, cell-based, HTS, luciferase reporter; NIH 3T3 STAT1-luciferase reporter, IFN-gamma, luminescence; 100% = IFN-gamma alone, no compound; activation (% of control), % at 5.5 µM; 2.6% of 200,000 active; AID 932, 2007;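 active means activation above the screen-wide mean activation plus 3 SD, cut at about 130% in these data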;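 further: raw ratio to IFN-gamma control signal so 100% means no change and 0% no light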
Numbers without * were called inactive; x = no result shown. The list is not random: actives were taken first. Their share in the collection is about 4.5%.

SMILES	APP 5'UTR act	PERK inhibitor	Mdm2 ligase inh	NF-kB expr up	AHR act	STAT1 activator
Cc1ccn(CC(=O)N/N=C/c2cc([N+](=O)[O-])ccc2O)n1	-11.0	0.7	0.2	0.74	17.2	100.4
CN(C)/C=N/c1c(C#N)cnn1-c1ncnc2sc(-c3ccccc3)cc12	-16.1	-0.6	-15.8	0.63	57.7*	87.4
COc1ccccc1NC(=S)Nc1ccccn1	-5.6	1.2	-21.0	1.17	116.7*	100.5
CCN(C(=O)COC(=O)C(Cc1ccccc1)N1C(=O)c2ccccc2C1=O)C1CCS(=O)(=O)C1 (stereo unspecified)	-0.8	1.0	0.7	1.07	1.6	98.6
CC(C)=CCCC(C)CN1CCC(n2nccc2NC(=O)C2CCCC2)CC1 (stereo unspecified)	x	x	x	x	-1.9	x
O=C1CN(C(=O)CN2CCOCC2)C(c2ccccc2)c2cc(Br)ccc2N1 (stereo unspecified)	12.7	1.8	-9.0	0.98	57.2*	103.8
Nc1nc(N)nc(-c2cc(F)ccc2O)n1	x	x	x	x	24.7	x
CCCCCc1ccc(-c2ccc(/C=C/C(N)=O)cc2)nc1	11.0	0.4	-10.3	1.27	-9.6	105.0
COc1ccc(-n2sc3c(c2=S)-c2cc(OC)ccc2NC3(C)C)cc1	19.0	0.8	-4.6	0.99	65.8*	92.7
CSCCC(NC(=O)c1ccco1)C(=O)N1CCCC(C(F)(F)F)C1 (stereo unspecified)	x	x	x	x	9.8	x
C/C(=N/NC(=O)c1ccccc1)C(=O)O	0.7	1.6	5.1	1.74	5.5	132.4*
COc1ccccc1Nc1nc(-c2sc(N)nc2C)cs1	x	x	x	x	24.3	x
COc1cccc2cc(-c3nnc(-c4ccccc4)o3)c(=O)oc12	137.7*	0.8	-42.3	1.86	0.0	120.4
CCOC(=O)Nc1sc(C)c(C)c1C(=O)OCC	-5.8	0.0	-7.0	1.28	2.5	101.6
CNC(=S)Nc1ccc(-c2nc3ccc(C)cc3s2)cc1	172.5*	0.7	-33.6	x	-5.3	94.8
COc1ccc(C(C)(C)C)cc1NC(=O)c1c(C)noc1C	-4.2	0.3	-7.6	1.14	81.2*	106.2
Cc1ccc(C(=O)Nc2nnc(Cc3ccccc3)s2)cc1	x	x	x	x	3.6	x
NC(=S)N/N=C/c1c[nH]c2ccc(OCc3ccccc3)cc12	x	x	x	x	70.9*	x
Nc1nc(/C=C/c2cccnc2)nc(-c2ccccc2O)n1	-4.6	1.8	-17.8	0.79	28.3	87.0
COc1cc(OC)c(NC(=O)c2cccc(F)c2)cc1Cl	-0.9	0.3	2.0	1.16	30.3	106.9
COc1ccccc1NC(=O)Nc1ccccc1Br	4.9	0.7	-7.7	1.24	31.9	99.6
COc1ccc(C2CC(=O)c3cnc(N4CCc5ccccc54)nc3C2)cc1OC (stereo unspecified)	x	1.7	-9.5	x	-0.3	x
O=C(Nc1nc2c(Cl)ccc(Cl)c2s1)C1CC1	x	x	x	x	27.4	x
CCOc1cccc(C(=O)Nc2nnc(-c3ccco3)s2)c1	119.8	-0.7	-69.5	3.3*	48.2*	124.6
O=C(NN=C1CCCC1)c1ccccc1O	x	x	x	x	23.2	x
SMILES	APP 5'UTR act	PERK inhibitor	Mdm2 ligase inh	NF-kB expr up	AHR act	STAT1 activator
CN(C)S(=O)(=O)c1ccc(NC(=O)COC(=O)C2COc3ccccc3O2)cc1 (stereo unspecified)	3.7	2.0	-38.7	1.23	-0.6	102.2
CC1CCCN(c2ccc([N+](=O)[O-])cc2C(=O)c2ccccc2)C1 (stereo unspecified)	-93.9	-0.8	1.5	3.11	-2.0	96.8
CCOc1ccc(C(=O)Nc2ncn[nH]2)cc1	x	x	x	x	23.4	x
O=C(NC1CCCCCC1)c1cccc(N2CCCC2=O)c1	117.5	-0.3	-25.2	3.29	34.1	129.7*
COc1cc(NC(=O)CC(C)C)ccc1NC(=O)c1ccco1	97.0	-0.2	x	x	-2.5	141.3*
COc1cccc2sc(NNC(=O)COc3ccccc3)nc12	11.9	-0.3	-10.2	1.08	51.1*	102.3
O=C(/C=C(/c1ccc(Cl)cc1)n1cncn1)c1ccccc1	18.3	0.0	6.9	1.19	64.5*	101.4
O=C(COC(=O)CCc1nc2ccccc2s1)NCc1ccco1	22.1	0.8	-6.3	1.13	0.3	100.1
CCn1c2ccccc2c2cc(NC(=O)c3ccc(=O)oc3)ccc21	x	0.9	-11.6	x	57.6*	x
Clc1ccc(-c2csc(N3CCC(c4ccccc4)C3)n2)cc1 (stereo unspecified)	10.3	1.2	-12.9	2.36	9.2	131.8*
S=C(Nc1ccccc1)Nc1nc2ccccc2n1CCOc1ccccc1	1.5	-1.4	-3.2	1.31	19.3	104.5
CCN(C(=O)c1ccco1)c1nnc(-c2ccc(OC)cc2)s1	2.8	0.4	x	3.63*	4.9	103.6
CCc1ccc(NC(=O)Nc2cccc(OC)c2)cc1	160.6*	0.0	0.8	2.55	14.4	146.3*
COc1ccc2[nH]c3c(=O)n4c(nc3c2c1)SCCC4	12.7	1.3	x	1.1	24.6	66.0
O=C(/C=C\Nc1ccccn1)c1ccccc1	156.7*	0.0	-89.8	3.5*	42.8	59.1
COc1cc(C(=O)Nc2nc3ccc(S(C)(=O)=O)cc3s2)cc(OC)c1C	x	-1.0	-13.6	x	3.1	x
O=C(CCCSc1nc2ccccc2[nH]1)Nc1nnc(C2CC2)s1	5.2	0.0	4.3	1.14	31.5	100.1
N#Cc1c(N)nc2c(c1-c1cccc(O)c1)CCCCCC2	6.0	-1.4	146.7*	1.02	-1.1	106.9
COc1cc(/C=N/Nc2cccc3cccnc23)cc(OC)c1O	36.3	0.6	-24.6	2.48	22.8	112.1
CCOc1ccc2nc(NC(=O)c3cnccn3)sc2c1	38.4	0.5	-51.1	3.29	0.2	138.2*
O=C(NNc1c2ccccc2nc2ccccc12)c1ccccc1Cl	x	x	x	x	58.2*	x
CC(=O)c1ccc(NC(=O)c2ccn[nH]2)cc1	72.6	0.8	-8.5	1.86	4.7	114.4
CN(C)/C=N/c1ncn(-c2ncc(C(F)(F)F)cc2Cl)n1	77.0	0.7	-20.2	0.81	2.3	133.4*
COc1ccc(-c2cc(C(=O)N(C)Cc3ccc(F)cc3)c3ccccc3n2)cc1OC	x	x	x	x	64.3*	x
Cc1ccccc1S(=O)(=O)Cc1ccc(C(=O)N2CCN(c3ccccc3F)CC2)o1	x	x	x	x	3.3	x
Cc1ccc(Cl)cc1NC(=S)NCCCSC1CCCCC1	12.4	0.0	7.3	1.43	-3.2	99.6
O=C(CSc1nc2ccccc2[nH]1)c1c[nH]c2ccccc12	3.1	0.0	-2.3	1.92	-1.1	123.7
CCc1ccc2[nH]c(=O)c(CN(Cc3ccc4c(c3)OCO4)Cc3nnnn3C3CCCC3)cc2c1	13.4	0.2	-2.6	0.65	61.8*	99.0
CC(C)(C)c1ccc(N2C(=O)Cc3c2nc(N)c(C#N)c3N)cc1	54.0	-0.4	-2.8	0.85	75.5*	108.5
